TAAR1 agonist – human TAAR1 agonism | 0.99% of 360,000 active | CHO RD-HGA16 TAAR1, Fluo-8 calcium fluorescence; vehicle wells 0%, saturating PEA agonist 100% | activation, % at 3 µM | Q96RJ0 | AID 624467;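 active means activation above the mean activation of all test compounds in the run plus 3 SD, cut at about 38% in these data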
Target sequence (Q96RJ0 whole entry, looked up): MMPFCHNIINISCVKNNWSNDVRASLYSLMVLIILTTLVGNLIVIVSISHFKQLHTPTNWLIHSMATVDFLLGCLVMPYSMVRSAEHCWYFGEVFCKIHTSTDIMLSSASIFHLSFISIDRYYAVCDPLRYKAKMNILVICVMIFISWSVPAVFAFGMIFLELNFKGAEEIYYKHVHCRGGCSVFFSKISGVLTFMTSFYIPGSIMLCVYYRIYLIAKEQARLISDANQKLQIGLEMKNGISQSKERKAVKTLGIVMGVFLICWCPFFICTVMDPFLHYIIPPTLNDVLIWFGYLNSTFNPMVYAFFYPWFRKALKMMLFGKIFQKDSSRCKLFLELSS
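System: CHO-derived RD-HGA16 cells with stable Gα16 and human TAAR1. Times: 17-24 h plating, Fluo-8 75 min 37 °C, 30 min RT. Measured by: calcium-sensitive Fluo-8 signal, excitation 470-495, emission 515-575 nm. Read-out basis: % activation relative to PEA EC100 response. Control set: DMSO and PEA EC100. Repeats: no replicates (n 1).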
MC4R barr agon – activates human MC4R beta-arrestin recruitment; P32245; U2OS MC4R beta-arrestin complementation, luminescence; percent of melanotan II response, DMSO zero; activation, % at 8.9 µM; 0.98% of 360,000 active;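 active means activation above a per-plate cutoff, the mean activation of sample wells on that plate plus 3 SD, cut at about 8% in these data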
Target sequence (P32245 whole entry, looked up): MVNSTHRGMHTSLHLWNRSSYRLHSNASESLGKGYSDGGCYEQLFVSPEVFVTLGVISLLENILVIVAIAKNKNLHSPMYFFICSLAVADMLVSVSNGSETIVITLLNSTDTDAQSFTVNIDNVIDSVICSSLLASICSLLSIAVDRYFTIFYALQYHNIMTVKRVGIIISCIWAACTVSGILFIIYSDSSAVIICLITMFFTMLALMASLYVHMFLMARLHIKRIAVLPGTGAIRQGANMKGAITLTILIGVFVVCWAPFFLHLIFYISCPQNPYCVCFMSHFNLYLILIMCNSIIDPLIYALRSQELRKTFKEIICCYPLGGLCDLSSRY
TAAR1 antagonist – human TAAR1 antagonism; CHO RD-HGA16 TAAR1, Fluo-8 calcium fluorescence, antagonist; inhibition, % at 3 µM; 1.5% of 360,000 active; Q96RJ0; AID 624466;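 active means inhibition above a per-plate cutoff, the mean inhibition of test compounds on that plate plus 3 SD, cut at about 49% in these data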;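 further: 0% = DMSO plus EC80 beta-PEA response and 100% = DMSO alone without agonist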
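test system = CHO RD-HGA16 cells bearing hTAAR1 | replication = singlicate | controls = DMSO-only wells and EC80 β-PEA-stimulated wells | reagent = EC80 β-phenethylamine stimulus | read-out basis = percent inhibition of PEA-evoked calcium signal, max/basal emission ratio | schedule = seeding 17-24 h prior, 75-min 37 °C, 30-min RT dye loading | signal = kinetic Fluo-8 calcium fluorescence measurement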
B2AR ag – human beta-2 adrenergic receptor agonism by FAP; P07550; 0.43% of 340,000 active; response, % (concentration not given with the values); Am2.2-beta2AR cells, FAP receptor internalization, flow cytometry; AID 504454;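 active means response above a set limit, near 3 SD of response in nonfluorescent compounds, cut at about 42% in these data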
HTR2A ag – activates the mouse 5-HT2A serotonin receptor | 0.66% of 360,000 active | CHO-K1 mHTR2A beta-arrestin complementation, luminescence; percent of 30 µM serotonin response | AID 624169 | activation, % at 7.6 µM;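 active means activation above a run cutoff, the mean activation of all tested compounds plus 3 SD, cut at about 14% in these data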;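 further: 0% = plate median of compound wells and 100% = 30 µM serotonin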
MC4R antag cAMP – blocks human MC4R cAMP signaling; MC4R-expressing cells, MTII-stimulated cAMP, LANCE TR-FRET; inhibition, % at 6.5 µM; P32245; AID 540295; 0.48% of 360,000 active;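 active means inhibition above its plate's cutoff, the mean of tested wells on that plate plus 3 SD, cut at about 29% in these data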;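 further: 0% = Melanotan II alone and 100% = Melanotan II plus saturating MCL0020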
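Material – human MC4R-expressing U2OS cells · Repeats – no replicates · Detection – TR-FRET with Eu-cAMP and labeled anti-cAMP, 671 nm · Times – compound 30 min, challenge 1 h, detection 1 h · Compound – single nominal compound dose of 6.5 µM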
TAAR1 ag confirm – confirmation of human TAAR1 agonists | 82% of 2,400 active | activation, % at 3 µM | AID 651783 | shares compounds with TAAR1 agonist | CHO RD-HGA16 TAAR1, Fluo-8 calcium fluorescence; scaled: DMSO 0%, maximal phenethylamine 100%;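 active means activation above a cutoff set at the run's mean compound activation plus 3 SD, cut at about 39% in these data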
Ga16 ag counter – nonselective agonist in parental cells, TAAR1 agonist counter-screen | CHO-Ga16 parental, Fluo-8 calcium fluorescence; normalized to maximal ATP response, DMSO zero | 50% of 2,400 active | activation, % at 3 µM | shares compounds with TAAR1 agonist;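 active means activation above the run cutoff, the mean activation over all tested wells plus 3 SD, cut at about 12% in these data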;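 further: 0% = DMSO wells and 100% = maximal ATP response on the peak over basal ratio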
TAAR1 desensitize – TAAR1 response desensitization, agonist counter-screen; shares compounds with TAAR1 agonist; CHO RD-HGA16 hTAAR1, Fluo-8 calcium, beta-PEA response inhibition; inhibition, % at 3 µM; 46% of 2,400 active;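 active means inhibition above the run cutoff, the mean inhibition of all test compounds plus 3 SD, cut at about 49% in these data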;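 further: beta-PEA stimulus applied at its EC80; loss of beta-PEA calcium signal after compound pretreatment read as receptor desensitization; 0% = DMSO with beta-PEA at EC80 and 100% = DMSO alone without agonist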
Ga16 antag count – counter-screen for TAAR1 agonists: nonselective Ga16 antagonists; AID 651952; CHO-Ga16 ATP-induced calcium, Fluo-8 fluorescence; shares compounds with TAAR1 agonist; 39% of 2,400 active; inhibition, % at 3 µM;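 active means inhibition above the plate's mean compound inhibition plus 3 SD, computed per plate, cut at about 22% in these data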;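 further: 0% = EC80 ATP with DMSO and 100% = DMSO wells without ATP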
* hit, by the source's call. Shown are actives, neighbours in structure and some others; about 4.3% of the full set was active somewhere.

For O=C(Cn1cnc2ccccc21)N/N=C/c1cccs1 the results were MC4R barr agon -1.0, B2AR ag -8.6, HTR2A ag -0.8, MC4R antag cAMP -11.1, Ga16 ag counter 11.2 and Ga16 antag count 0.3.
Screening COc1ccc(CC(=O)NC(=S)Nc2cccc(C)c2)cc1 returned TAAR1 agonist 81.7*, MC4R barr agon 0.6, TAAR1 antagonist 49.4*, B2AR ag -99.3, HTR2A ag 3.3, MC4R antag cAMP 5.2, TAAR1 ag confirm 70.9*, Ga16 ag counter 50.2*, TAAR1 desensitize 52.0* and Ga16 antag count 45.0*.
For O=C(Nc1cccnc1)c1cc(Br)c(Br)s1 the results were TAAR1 agonist 91.3*, MC4R barr agon 3.1, TAAR1 antagonist 48.4, B2AR ag 2.4, HTR2A ag -5.0, MC4R antag cAMP 13.3, TAAR1 ag confirm 74.9*, Ga16 ag counter 59.3*, TAAR1 desensitize 50.3* and Ga16 antag count 23.0*.
For OCc1ccccc1SSc1ccccc1CO the results were TAAR1 agonist 58.0*, MC4R barr agon 1.9, TAAR1 antagonist -4.0, B2AR ag 12.6, HTR2A ag 4.2, MC4R antag cAMP -7.7, TAAR1 ag confirm 31.7, Ga16 ag counter 19.3*, TAAR1 desensitize 7.0 and Ga16 antag count 4.5.
`Clc1ccc(-c2csc(N/N=C/c3ccco3)n2)cc1` gave TAAR1 agonist -1.0, MC4R barr agon -1.6, TAAR1 antagonist -21.0, B2AR ag 2.1, HTR2A ag 0.0 and MC4R antag cAMP 8.4.
For O=C(NCc1ccco1)/C(=C\c1cccs1)NC(=O)c1cccs1 the results were TAAR1 agonist 10.5, MC4R barr agon -0.4, TAAR1 antagonist 5.0, B2AR ag 5.8, HTR2A ag 2.0 and MC4R antag cAMP -5.4.
COc1ccccc1/C=C1\SC(=S)N(CCC(=O)Nc2cccc(O)c2)C1=O was read as TAAR1 agonist 62.9*, MC4R barr agon 1.2, TAAR1 antagonist 80.7*, B2AR ag -3.9, HTR2A ag -7.1, MC4R antag cAMP 9.9, TAAR1 ag confirm 70.9*, Ga16 ag counter 32.5*, TAAR1 desensitize 66.9* and Ga16 antag count 40.0*.
`O=C(Cn1nnc2ccccc21)N/N=C\c1cccs1` gave TAAR1 agonist 45.5*, MC4R barr agon 0.2, TAAR1 antagonist 19.9, B2AR ag 3.1, HTR2A ag -0.3, MC4R antag cAMP 9.6, TAAR1 ag confirm 81.9*, Ga16 ag counter 4.5, TAAR1 desensitize 43.1 and Ga16 antag count 3.3.
Cc1c(C(=O)NCc2ccc(C(F)(F)F)cc2)sc(=O)n1Cc1cccc(F)c1 was read as TAAR1 agonist 127.0*, MC4R barr agon 1.8, TAAR1 antagonist 100.2*, HTR2A ag -8.1, MC4R antag cAMP 3.9, TAAR1 ag confirm 113.9*, Ga16 ag counter 77.2*, TAAR1 desensitize 97.0* and Ga16 antag count 70.7*.
Screening O=C(COC(=O)CCNS(=O)(=O)c1cccs1)Nc1ccccc1 returned TAAR1 agonist 1.7, MC4R barr agon -0.5, TAAR1 antagonist -16.1, B2AR ag -2.8, HTR2A ag -4.5 and MC4R antag cAMP 3.4.
`CC(=O)Cn1cnc2c(cnn2-c2ccc(C)c(C)c2)c1=O` gave TAAR1 agonist 0.6, MC4R barr agon -1.8, TAAR1 antagonist 0.2, B2AR ag 6.5, HTR2A ag 0.2 and MC4R antag cAMP 5.0.
Screening Cn1nc(C(C)(C)C)cc1C(=O)N1CCCC(c2cc(C(=O)NCc3ccccc3)no2)C1 (configuration not stated) returned TAAR1 agonist 0.2, MC4R barr agon 0.6, TAAR1 antagonist -7.0, HTR2A ag -0.9 and MC4R antag cAMP 5.7.
Screening CC(=O)C1=C(O)C(=O)N(CCc2ccccc2)C1c1ccccc1[N+](=O)[O-] (configuration not stated) returned TAAR1 agonist 67.1*, MC4R barr agon 1.9, TAAR1 antagonist 43.0, B2AR ag 3.5, HTR2A ag 7.1, MC4R antag cAMP 1.9, TAAR1 ag confirm 62.0*, Ga16 ag counter 2.8, TAAR1 desensitize 16.7 and Ga16 antag count 5.9.
Screening C#CCOc1ccc(/C=C2/C(=O)NN(c3ccc(F)cc3)C2=O)cc1OC returned TAAR1 agonist 99.4*, MC4R barr agon -0.3, TAAR1 antagonist 13.7, B2AR ag 12.3, HTR2A ag -1.3, MC4R antag cAMP 9.6, TAAR1 ag confirm 91.9*, Ga16 ag counter 55.2*, TAAR1 desensitize 43.7 and Ga16 antag count 18.3.
`COc1ccc(OCC(=O)Nc2ccc(S(=O)(=O)N3CCOCC3)cc2)cc1` gave TAAR1 agonist 14.9, MC4R barr agon -2.9, TAAR1 antagonist 12.6, B2AR ag 0.1, HTR2A ag -3.6 and MC4R antag cAMP 3.0.
`Cc1nn(Cc2ccc(Cl)cc2)c(C)c1NC(=O)c1cc(-c2ccco2)on1` gave TAAR1 agonist 64.8*, MC4R barr agon 5.0, TAAR1 antagonist 84.8*, B2AR ag -0.9, HTR2A ag 3.2, MC4R antag cAMP -2.0, TAAR1 ag confirm 32.4, Ga16 ag counter 15.7*, TAAR1 desensitize 56.2* and Ga16 antag count 42.5*.
For CC(C)C(=O)Nc1ccc(NC(=O)c2ccc(COc3ccccc3)cc2)cc1 the results were TAAR1 agonist 1.3, MC4R barr agon 0.9, TAAR1 antagonist 3.0, B2AR ag -7.9, HTR2A ag 7.5 and MC4R antag cAMP 8.4.
Screening CN(CCC#N)S(=O)(=O)c1ccc2[nH]cc(C(=O)NCCc3ccccc3)c(=O)c2c1 returned TAAR1 agonist 53.8*, MC4R barr agon 1.0, TAAR1 antagonist 11.9, B2AR ag 1.3, HTR2A ag -5.9, MC4R antag cAMP 8.8, TAAR1 ag confirm 73.4*, Ga16 ag counter 0.2, TAAR1 desensitize 20.1 and Ga16 antag count 6.1.

Bioassay records as filed in PubChem BioAssay.
